Measurements as given in ChEMBL document CHEMBL1795280, “Design, synthesis and activity of a potent, selective series of N-aryl pyridinone inhibitors of p38 kinase” (Bioorg Med Chem Lett, 2011).
pIC50: −log10 of the molar value.

Legend:
PBMC = test: Antiinflammatory activity in human PBMC assessed as inhibition of LPS-induced TNFalpha production treated 1 hr before LPS challenge measured after 18 hrs; assay type: functional, cell-based
Outline: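 PBMCs isolated by Ficoll from heparinized blood of two healthy donors, in DMEM with 5% endotoxin-free FBS, 2.5 × 10⁵ cells/well. Pretreated 1 h with compound (0.0001–25 µM range), then stimulated 18 h with 22 ng/ml LPS. Final DMSO 0.25%. Secreted TNFα measured by MSD; IC50 reported.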

[1] = Clearance in iv and po dosed Sprague-Dawley rat; assay type: ADME, organism-based; settings: in vivo
[2] = target: Mitogen-activated protein kinase 14 (Homo sapiens, UniProt Q16539); test: Inhibition of p38alpha assessed as phosphorylation of […] after 60 mins by fluorescence assay
Chain of Mitogen-activated protein kinase 14 (Q16539 whole entry): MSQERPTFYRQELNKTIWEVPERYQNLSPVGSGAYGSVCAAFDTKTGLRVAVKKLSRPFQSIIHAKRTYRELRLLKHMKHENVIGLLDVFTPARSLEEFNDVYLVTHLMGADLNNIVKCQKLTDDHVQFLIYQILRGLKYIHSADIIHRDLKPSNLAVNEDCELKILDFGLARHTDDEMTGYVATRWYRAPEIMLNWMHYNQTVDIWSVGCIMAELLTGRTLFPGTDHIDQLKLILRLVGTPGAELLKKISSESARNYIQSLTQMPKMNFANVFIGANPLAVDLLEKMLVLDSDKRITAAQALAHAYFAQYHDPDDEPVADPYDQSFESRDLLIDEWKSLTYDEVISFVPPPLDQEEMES
Outline: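 Cascade assay in which activated p38α (6 pM final) activates unactivated MK2 (1 nM), which phosphorylates FITC-labelled Hsp27 peptide (1 nM) with […]. Inhibitor 0.2–10,000 nM. Room temperature, 60 min, EDTA quench. Phospho-peptide quantified by Caliper LabChip; IC50.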

Rattus norvegicus [3] = test: Antiinflammatory activity in Lewis rat assessed as inhibition of LPS-induced TNFalpha production at 5 mg/kg, po administered 6 hrs before LPS challenge by ELISA; assay type: functional
Outline: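 Adult male Lewis rats (225–250 g), fasted 18 h with free access to water. Compound or vehicle given by oral gavage (1 mL). LPS (E. coli 0111:B4) given 1 mg/kg i.v. in saline 2, 4 or 6 h later. Serum taken by cardiac puncture 90 min after LPS. TNFα quantified against a recombinant rat TNF standard curve with a four-parameter fit. Two vehicle groups per experiment, three experiments.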

[4] = Bioavailability in iv and po dosed Sprague-Dawley rat; assay type: ADME, organism-based; settings: in vivo
[5] = Half life in iv and po dosed Sprague-Dawley rat; assay type: ADME, organism-based; settings: in vivo
[6] = Solubility of the compound; assay type: physicochemical
[7] = Metabolic stability in human liver microsomes assessed as compound remaining at 2 uM after 45 mins by LC/MS analysis; assay type: ADME, Microsome; settings: read-out: Stability
[8] = Metabolic stability in rat liver microsomes assessed as compound remaining at 2 uM after 45 mins by LC/MS analysis; assay type: ADME, Microsome; settings: read-out: Stability
Rattus norvegicus [9] = test: Antiinflammatory activity in Lewis rat assessed as inhibition of LPS-induced TNFalpha production at 15 mg/kg, po administered 4 hrs before LPS challenge by ELISA

| Compound | pIC50 (PBMC) | clearance [1] [mL/min/kg] | pIC50 [2] | inhibition in vivo at 5 mg/kg (Rattus norvegicus [3]) [%] | bioavailability [4] [%] | half-life [5] [h] | solubility [6] [µg/mL] | remaining at 0.75 h, 2 µM [7] [%] | remaining at 0.75 h, 2 µM [8] [%] | inhibition in vivo at 15 mg/kg (Rattus norvegicus [9]) [%] |
| --- | --- | --- | --- | --- | --- | --- | --- | --- | --- | --- |
| Cc1cc(OCc2ccc(F)cc2F)c(Cl)c(=O)n1-c1c(F)cccc1F | 7.77 | 12.8 | 8.40 | 83 | 21 | 1.8 | < 10 | 74 | 87 | – |
| CN(C)Cc1cc(OCc2ccc(F)cc2F)c(Br)c(=O)n1-c1c(F)cccc1F | 7.30 | – | 8.22 | – | – | – | – | 0 | 0 | 69 |
